# Assay outcomes (PubChem BioAssay)
# Most compounds without a hit are left out; they make up all but 2.6% or so of the library.
# FN deposition inh: fibronectin deposition inhibition; AH1F fibroblasts, Alexa488-fibronectin deposition fluorescence, overnight; inhibition, % at 12.6 µM; actives 0.086% (n = 350,000);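 active = mean inhibition across replicates of 30% or more, regardless of how many single replicates reach that level; inconclusive = mean under 30% yet at least half of replicates reach 30%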;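 note: positive control wells lacked labelled fibronectin entirely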
#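 Test system: AH1F fibroblast monolayer depositing Alexa488-labelled fibronectin into matrix. Input: 10000 cells per well. Technique: fluorescence, ex 485 nm, em 525 nm. Buffer or medium: DMEM plus 2% serum, read in PBS. Timing: 1 h cell adhesion before compound, then overnight fibronectin incubation. Compound: single dose, pinned. Read-out basis: inhibition from reduced deposited-fibronectin fluorescence.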
# HIV Env fusion: inhibitors of HIV Env-mediated cell fusion | HeLa-JRFL Env/CEM21 cell fusion, luciferase | inhibition, % at 12.3 µM | actives 1.1% (n = 360,000);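 active = mean replicate inhibition score of at least 50 and every replicate individually at or above 50; inconclusive = only one of the two criteria met; inactive = mean below 50 and not all replicates reaching 50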;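 note: 0% = plate neutral controls and 100% = maraviroc near 300 nM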
# rRNA inh HTS: selective bacterial rRNA inhibition in E. coli; E. coli WT GFP vs humanized-ribosome RFP mutants, fluorescence, 24 h; active compounds read low; DMSO median 0, no signal -100; GFP signal change (wild-type ribosome), % (concentration not given with the values); actives 1.6% (n = 350,000);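 active = significant combined selectivity score with lowered wild-type GFP, culture density cut under 30%, mutant RFP and density less affected; inactive = any of these conditions unmet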
# Vif imaging: HIV Vif inhibition; inhibition, % at 7.49 µM; actives 0.35% (n = 340,000); AID 602346; HEK293T cells, Vif self-association by quenched fluorescence, imaging, 24 h; in the data active = inhibition above about 50%, passing the limit was not always enough; inconclusive = no clear call, values can overlap the other calls; inactive = below about 31%
# miR-122 sensor: blocks miR-122 activity in Huh7 sensor cells; actives 0.3% (n = 340,000); activation (reporter increase), % at 12.5 µM; Huh7 miR-122 Renilla luciferase sensor, 48 h; neutral wells = 0, positive control = 100;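 active = mean replicate activation score at least 90 and every replicate individually at or above 90; inconclusive = only one of the two criteria met; inactive = neither criterion met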;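 note: higher luciferase means less miR-122 activity so hits act as miR-122 inhibitors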
# S100A4 MyoIIA: blocks human S100A4 binding to myosin IIA peptide; P26447; S100A4/TAMRA-MyoIIA peptide fluorescence polarization; inhibition, % at 10.7 µM; actives 0.14% (n = 360,000); AID 652163;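 active = mean inhibition of at least 70% across replicates, with every replicate also reaching that level; inconclusive = mean inhibition reaches 70% but some replicates fall short; inactive = mean inhibition below 70%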
# Target sequence (P26447 whole entry, looked up): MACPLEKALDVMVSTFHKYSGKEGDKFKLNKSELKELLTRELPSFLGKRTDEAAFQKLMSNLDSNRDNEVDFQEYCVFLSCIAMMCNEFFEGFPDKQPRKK
#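 Compound dosing: one dose per compound; test system: human S100A4 monomer with TAMRA-labelled myosin IIA peptide; probe or stimulus: TAMRA-labelled myosin IIA heavy-chain peptide probe, 5 nM; medium: HEPES buffer with Ca2+, pH 7.2; schedule: 5 min incubation before reading; benchmarks: neutral control DMSO, positive control TFP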
# HepG2 tox: HepG2 cell cytotoxicity | 30 tested, under 10 active | activity change, negative = cytotoxicity, unspecified at 26 µM | HepG2 viability, ATP luminescence, 72 h | AID 743480 | shares compounds with rRNA inh HTS;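 active = compounds whose fitted half-maximal signal-loss concentration is at most twice their highest valid dose; inconclusive = flat curve with 30 to 70% signal loss, or poor fit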
# AID977621: wild-type E. coli growth inhibition versus H69 humanized strain – H69 mutant RFP, wild-type GFP, cherry-pick, dose response | shares compounds with rRNA inh HTS | fluorescence, 24 h | activity change, negative = inhibition at 50 µM | 1,900 tested, under 10 active | AID 977621;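 active = Wild-type ribosome reporter drop at least double the humanized mutant ribosome reporter drop, growth loss under a set limit; inconclusive = no clear call, values can overlap the other calls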;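 note: wild-type GFP and H69 mutant RFP strains grown together 50/50 in each well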
# AID977628: E. coli growth inhibition, wild-type GFP versus h24 humanized RFP strain, dose response, h24 mutant RFP vs wild-type GFP, cherry-pick | 1,900 tested, under 10 active | AID 977628 | E. coli WT GFP strain growth, fluorescence, 24 h | shares compounds with rRNA inh HTS | activity change, negative = inhibition at 50 µM;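 active = compound lowering the normal-ribosome reporter at least twice as much as the humanized-ribosome reporter, growth loss under a set limit; inconclusive = no clear call, values can overlap the other calls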;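 note: wild-type GFP and h24 humanized RFP strains co-cultured 1 to 1 per well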
# * hit, by the source's call; ? = inconclusive; . = not tested or not shown; [ ] = dose if it differs, or a comment.
SMILES,FN deposition inh,HIV Env fusion,rRNA inh HTS,Vif imaging,miR-122 sensor,S100A4 MyoIIA,AID977621,AID977628,others
Cc1ccccc1OCc1nc2ccccc2n1C,-4,-258,-27*,4,-3,-6,.,-0.21,
Cc1ccccc1NS(=O)(=O)c1cccc2nonc12,-3,-15,3,-1,-2,-5,.,.,
O=C(Cc1ccccc1)N1C[C@@H]2[C@H](c3ccccc31)[C@@H](CO)N2C(=O)Cc1ccccc1,.,.,-8,.,20[16.7 µM],-4,.,.,
CC1(Cc2ccccc2C#N)C(=O)Nc2cc(-c3ccccc3Cl)ccc21 (stereo not given),10,57*,-11*,27,-3,-5,.,.,HepG2 tox=8.5
CO[C@@H]1CN(C)C(=O)c2cc(NC(=O)C3CCC3)ccc2OC[C@@H](C)N(CC2CCCCC2)C[C@H]1C,0,.,2,.,.,-1,.,.,
Cc1nn2c(NCc3ccccn3)cc(C(C)C)nc2c1-c1ccccc1,24,28,-21*,-19,.,-1,.,-14,
Cc1cc(NC(=O)CN2CCN(c3cccc(Cl)c3)CC2)no1,.,-2,-15*,-5,.,-29,.,?,
COc1cccc(NC(=O)c2ccc(C(=O)c3ccccc3)o2)c1,.,-19,-33*,-4,3,-3,-15,.,
O=C1N2c3ccccc3CCc3cccc(c32)C1(O)C(F)(F)F (stereo not given),.,.,-17*,0,-3,1,-14,.,
CCn1c(SCC(=O)Nc2ccc(OC)cc2)nc2nc3c(cc2c1=O)CCCC3,7,7,-28*,3,1,-3,0.3,?,
CCOC(=O)c1cc(-c2ccc(OC)cc2)n[nH]1,1,-15,-25*,-4,.,-5,-24,-13,
COC(=O)/C(C(C)=O)=C(/C=C/C=C/N(C)C)N(C)C,.,.,6,9,-4,-19,.,.,
CCC(=O)Nc1sc2c(c1C#N)CC(C)(C)NC2(C)C,0,3,.,13,0,.,.,.,
COc1cccc2sc(N(CCCN(C)C)C(=O)c3ccc(S(=O)(=O)N4CCCc5ccccc54)cc3)nc12,2,.,-59,-5,-5,3,.,.,
O=C(Nc1cccc(Cl)c1)N[C@@H]1CC[C@H](CCNC(=O)C2CCOCC2)O[C@@H]1CO,.,15[16.7 µM],1,.,.,57,.,.,
C[C@@H]1CN([C@@H](C)CO)C(=O)c2cc(NC(=O)c3ccccc3)ccc2O[C@@H](C)CCCCO[C@H]1CN(C)C(=O)Cc1ccccc1,-9,1[16.7 µM],-1,.,6[16.7 µM],-8,.,.,
CC(C)C#Cc1ccc2c(c1)O[C@H](CN(C)C(=O)C1CC1)[C@@H](C)CN([C@H](C)CO)S2(=O)=O,.,-18[16.7 µM],1,.,12[16.7 µM],-2,.,.,
O=C1CC(N2CCCCC2)C(=O)N1c1ccccc1 (stereo not given),.,.,.,3,-7,.,.,.,
Cc1ccc(S(=O)(=O)Nc2ccc3c(c2)C(=O)N([C@H](C)CO)C[C@@H](C)[C@H](CN(C)C(=O)c2ccccc2)OCCCC[C@@H](C)O3)cc1,-11,-9[16.7 µM],-16*,.,-7[16.7 µM],-4,-4.5,?,
O=C(C[C@H]1C[C@@H]2c3cc(NC(=O)CC4CC4)ccc3O[C@@H]2[C@H](CO)O1)NCc1ccc2c(c1)OCO2,6,-4[16.7 µM],-2,.,4[16.7 µM],3,.,.,
